Key:
[1] = target: Thyrotropin receptor (Homo sapiens) (UniProt P16473); test: Agonist activity at TSHR expressed in HEK293 EM cells measured by intracellular cAMP accumulation relative to TSH; format: functional, cell-based
Procedure, shortened: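 Human TSHR stably expressed in HEK 293 EM cells, cultured 48 h, then incubated 1 h in serum-free DMEM with 1 mM IBMX and compound (0-100 µM) at 5% CO₂. Lysates assayed for cAMP by enzyme immunoassay. […] Maximal response expressed as % of bovine TSH response, reference 100 mU/mL. Two independent experiments in duplicate.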

[2] = target: Lutropin-choriogonadotropic hormone receptor (Homo sapiens) (UniProt P22888); test: Agonist activity at LHCGR expressed in HEK293 EM cells measured by intracellular cAMP accumulation relative to LH; format: functional, cell-based
Sequence of Lutropin-choriogonadotropic hormone receptor (Homo sapiens) (P22888 whole entry): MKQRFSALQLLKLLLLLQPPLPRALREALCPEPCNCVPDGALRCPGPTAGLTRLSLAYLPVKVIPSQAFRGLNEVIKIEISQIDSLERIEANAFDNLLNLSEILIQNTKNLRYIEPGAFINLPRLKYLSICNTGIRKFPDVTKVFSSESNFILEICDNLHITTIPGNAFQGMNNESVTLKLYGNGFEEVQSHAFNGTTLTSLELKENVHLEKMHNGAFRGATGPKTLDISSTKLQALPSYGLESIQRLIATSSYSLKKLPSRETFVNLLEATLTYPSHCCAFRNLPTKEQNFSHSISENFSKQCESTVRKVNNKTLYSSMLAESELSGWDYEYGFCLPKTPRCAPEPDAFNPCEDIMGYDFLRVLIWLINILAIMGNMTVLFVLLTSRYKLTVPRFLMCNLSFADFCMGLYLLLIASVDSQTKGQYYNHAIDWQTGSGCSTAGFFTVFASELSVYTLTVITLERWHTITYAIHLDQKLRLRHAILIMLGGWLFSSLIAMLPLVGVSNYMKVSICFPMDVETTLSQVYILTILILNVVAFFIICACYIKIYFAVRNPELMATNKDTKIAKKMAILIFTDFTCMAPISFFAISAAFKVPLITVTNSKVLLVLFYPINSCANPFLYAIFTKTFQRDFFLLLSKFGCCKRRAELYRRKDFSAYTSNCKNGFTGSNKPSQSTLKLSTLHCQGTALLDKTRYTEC
Procedure, shortened: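 Human LHCGR stably expressed in HEK 293 EM cells, cultured 48 h, then incubated 1 h in serum-free DMEM with 1 mM IBMX and compound (0-100 µM) at 5% CO₂. Cells were lysed and cAMP measured by enzyme immunoassay. […] Efficacy is % of maximal response to human LH (1000 ng/ml). Two independent experiments, each in duplicate.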

Sequence of Thyrotropin receptor (Homo sapiens) (P16473 whole entry): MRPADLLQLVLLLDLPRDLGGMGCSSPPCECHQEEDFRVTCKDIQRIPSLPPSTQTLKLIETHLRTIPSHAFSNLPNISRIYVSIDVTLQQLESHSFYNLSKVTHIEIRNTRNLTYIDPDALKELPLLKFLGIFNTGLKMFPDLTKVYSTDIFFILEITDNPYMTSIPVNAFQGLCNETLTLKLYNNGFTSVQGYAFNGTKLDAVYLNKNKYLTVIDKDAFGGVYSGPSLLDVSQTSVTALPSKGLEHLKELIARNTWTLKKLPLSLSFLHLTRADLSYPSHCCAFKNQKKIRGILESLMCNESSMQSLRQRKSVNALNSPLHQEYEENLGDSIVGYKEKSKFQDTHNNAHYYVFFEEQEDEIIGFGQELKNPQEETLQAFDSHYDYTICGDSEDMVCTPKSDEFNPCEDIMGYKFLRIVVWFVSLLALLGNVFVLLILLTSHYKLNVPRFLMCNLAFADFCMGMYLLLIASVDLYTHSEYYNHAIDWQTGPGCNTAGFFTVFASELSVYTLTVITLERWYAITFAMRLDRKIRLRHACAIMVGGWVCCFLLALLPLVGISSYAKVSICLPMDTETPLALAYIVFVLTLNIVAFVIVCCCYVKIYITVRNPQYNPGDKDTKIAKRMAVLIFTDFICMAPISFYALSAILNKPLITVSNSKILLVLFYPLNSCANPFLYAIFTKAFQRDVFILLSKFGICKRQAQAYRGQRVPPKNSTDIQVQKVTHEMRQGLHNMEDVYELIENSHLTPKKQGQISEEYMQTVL

Structure (SMILES) | Efficacy [1] | Efficacy [2]
COc1cccc(-c2nc(SC)nc3sc(C(=O)NNC(C)(C)C)c(N)c23)c1 | 6.4% | 6%
COc1cccc(-c2nc(SC)nc3sc(C(=O)N(C)C(C)(C)C)c(N)c23)c1 | 3.6% | 47.8%
COc1cccc(-c2nc(SC)nc3sc(C(=O)NC(C)(C)C)c(N)c23)c1 | 23.4% | 45.8%
CCOC(=O)c1sc2nc(SC)nc(-c3cccc(OC)c3)c2c1N | 1.5% | 4.2%
COc1cccc(-c2nc(SC)nc3sc(C(=O)NCCO)c(N)c23)c1 | 2.9% | 20.5%
COc1cccc(-c2nc(SC)nc3sc(C(=O)N(C)C)c(N)c23)c1 | 4% | 11%
COc1cccc(-c2nc(SC)nc3sc(C(=O)NNC(=O)OC(C)(C)C)c(N)c23)c1 | 1.9% | 2.4%
COc1cccc(-c2nc(SC)nc3sc(C(=O)NN)c(N)c23)c1 | 6.1% | 8.5%
COc1cccc(-c2nc(SC)nc3sc(C(=O)NCCc4ccccc4)c(N)c23)c1 | 4.3% | 25.6%
COc1cccc(-c2nc(SC)nc3sc(C(=O)OC(C)(C)C)c(N)c23)c1 | – | 23.8%
COc1cccc(-c2nc(SC)nc3sc(C(=O)NC(C)(C)C)c(N)c23)c1OC | 3% | 50.1%
COc1cccc(-c2nc(SC)nc3sc(C(=O)NCC#N)c(N)c23)c1 | 3.6% | 20.3%
CSc1nc(-c2cccc(O)c2)c2c(N)c(C(=O)NC(C)(C)C)sc2n1 | 11.2% | 63.9%
COc1cccc(-c2nc(SC)nc3sc(C(=O)NC(C)(C)C)c(N)c23)c1F | – | 46.3%
CCNC(=O)c1sc2nc(SC)nc(-c3cccc(OC)c3)c2c1N | 2.3% | 26.9%
CSc1nc(-c2cccc(F)c2)c2c(N)c(C(=O)NC(C)(C)C)sc2n1 | 8.1% | –
COc1cccc(-c2nc(SC)nc3sc(C(=O)NCc4ccccc4)c(N)c23)c1 | 3% | 7.8%

Reference: ChEMBL document CHEMBL1138049, “Evaluation of small-molecule modulators of the luteinizing hormone/choriogonadotropin and thyroid stimulating hormone receptors: structure-activity relationships and selective binding patterns” (J Med Chem, 2006)
